PubChem BioAssay AID449757 (Broad Institute, 2010)
Calls of active or inactive are those of the source.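 The calls were made as follows: active = compounds whose fitted caspase activation midpoint falls no more than tenfold above the top tested dose; inconclusive = flat fit with activity between 30 and 70 percent, or failed fit; inactive = the rest.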

Each molecule was assayed on MEF Flag-A1-IRES-BIM, caspase-Glo luminescence, 3 h (assay: Caspase-Glo signal, Flag-A1-IRES-BIM MEF cells – cell-based, alternate construct, luminescence, A1 (Bcl2A1) inhibitor project, dose response (AID 449757)).
Method in brief: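 System: Flag-A1-IRES-BIM-primed MEF cells; Doses: 100 nL compound added per well by pin transfer; Times: 3 h at 37 °C, then 1 h detection at room temperature; Measured by: luminescent caspase activity measurement with CaspaseGlo reagent.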

SMILES	AC50
CC(C)(C)c1ccc(C(=O)Nc2ccc(O)c3c(=O)cc(-c4cccc(Cl)c4)oc23)cc1	> 35 µM (inactive)
COc1ccc(-c2cc3ccccc3oc2=O)cc1NC(=S)NC(=O)c1ccc2c(c1)OCCO2	6.36 µM
Cc1cc(NC(=O)CSc2nc3cc(Cl)ccc3c(=O)n2Cc2ccco2)no1	> 35 µM (inactive)
CC(C)N=c1scc(-c2ccco2)n1/N=C/c1ccc(O)c(O)c1	> 35 µM (inactive)
COC(=O)c1ccc2c(c1)C(C)(C)C(/C=C/c1ccccc1O)=[N+]2C	11.3 µM
CCc1nc(N=Nc2c(O)[nH]c3ccccc23)c2c3c(sc2n1)CCC3	20.7 µM
CC(C)CC(NC(=O)c1ccc(Cl)cc1)C(=O)OCC(=O)c1ccc2c(c1)NC(=O)CO2 (stereo unspecified)	5.62 µM
O=C(COc1ccc(/C=N/NC(=O)c2cc3ccccc3o2)cc1Br)Nc1ccccc1	25.3 µM
Nc1c(C(=O)Nc2ccc(S(=O)(=O)N3CCCC3)cc2)sc2nc3ccc(OC(F)(F)F)cc3cc12	23.3 µM
COc1ccc(C=C2C=C(C(C)(C)C)C(=O)C(C(C)(C)C)=C2)cc1OC	3.49 µM
CCN(C(=O)CCN1C(=O)c2ccccc2S1(=O)=O)c1ccccc1	> 35 µM (inactive)
CCOCCCNC(=O)c1ccc2c(c1)N=C(CC)c1cc(Br)ccc1S2	> 35 µM (inactive)
CCOc1ccc(N2C(=O)/C(=C\c3ccc(O)c(OC)c3)S(=O)(=O)C2c2cccc([N+](=O)[O-])c2)cc1 (stereo unspecified)	> 35 µM (inactive)
C=C1/C=C(\C)[C@](C)(O)C[C@H](O)CC(=O)[C@H](O)[C@@H](O)[C@H](C)C[C@H](C)OC(=O)/C(C)=C/CC/C=C/[C@@H]2O[C@H]2C[C@H](C)C1	> 35 µM (inactive)
O=C(Nc1ccc2oc(-c3cccc(F)c3)nc2c1)c1ccccc1F	> 35 µM (inactive)
O=C1/C(=C/c2ccc(N3CCOCC3)o2)SC(=Nc2ccccc2)N1CCc1c[nH]c2ccccc12	> 35 µM (inactive)
CCCCC1CCC(C(=O)N(CC(C)C)c2c(N)n(Cc3ccccc3)c(=O)[nH]c2=O)CC1 (stereo unspecified)	8.13 µM
Cc1ccc(NC(=O)c2ccc(N/N=C/c3cccc(O)c3)c([N+](=O)[O-])c2)cc1	34.6 µM

SMILES	AC50
O=C(N/C=N/OCc1ccc(Cl)cc1Cl)NOCc1ncc(C(F)(F)F)cc1Cl	> 35 µM (inactive)
N#Cc1c(C(F)(F)F)cc(-c2ccccc2)nc1SCC(=O)Nc1sc2c(c1C#N)CCC2	> 35 µM (inactive)
COc1ccccc1-c1cc(C(F)(F)F)nc(S(=O)(=O)CCCC(=O)NC(C)C)n1	8.84 µM
N#C/C(=C\c1ccc(OCc2ccccc2)cc1)C(=O)Nc1nc2c(s1)CCN(Cc1ccccc1)C2	> 35 µM (inactive)
COc1cc(C(=O)Nc2cc3c(cc2N2CCCCC2)n(C)c(=O)n3C)cc(OC)c1OC	> 35 µM (inactive)
O=C(Cn1c(C(F)(F)F)nc2ccccc21)N=Nc1c(O)[nH]c2ccc(Br)cc12	29.8 µM
O=C(CCl)N=c1sccn1Cc1ccccc1Cl	> 35 µM (inactive)
CCOc1cc(/C=N/Nc2cc(C)nc(-n3nc(C)cc3C)n2)ccc1O	> 35 µM (inactive)
CCOc1ccc2nc(NCCNC(=O)Nc3cccc(C)c3)c(C#N)cc2c1	33.9 µM
CCc1ccc2nc(N(CCCN(C)C)C(=O)c3ccc(S(=O)(=O)N4CCc5ccccc5C4)cc3)sc2c1	> 35 µM (inactive)
COc1cc(/C=C2/C(=N)N3C=CSC3=NC2=O)ccc1OCCCOc1cc(C)ccc1C	16.2 µM
Cc1cccc(Nc2nc(N)c([N+](=O)[O-])c(N3CCCC(C)C3)n2)c1 (stereo unspecified)	> 35 µM (inactive)
COc1ccc2c(-c3cc4ccc(OCc5ccc(F)cc5)cc4oc3=O)cc(=O)oc2c1	21.1 µM
O=C(NC1CCCCC1)C(c1ccc(F)cc1)N(CCc1ccccc1)C(=O)CN1C(=O)c2ccccc2S1(=O)=O (stereo unspecified)	7.6 µM
NS(=O)(=O)c1ccc(N/N=C2/CCCCC2C2CCCCC2)c([N+](=O)[O-])c1 (stereo unspecified)	32.3 µM
CCOC(=O)C1=C(c2ccccc2)O/C(=C(/C#N)C(F)(F)F)S1	> 35 µM (inactive)
Cc1ccc2c(c1)c(C1=c3ccccc3=NC1=O)c(O)n2C	> 35 µM (inactive)
COc1cc2c(-c3ccccc3)c(C)oc2cc1/C=N/NC(N)=S	> 35 µM (inactive)
